Reference: ChEMBL document CHEMBL3286187, “Synthesis, antibacterial and antitubercular activities of benzimidazole bearing substituted 2-pyridone motifs” (Eur J Med Chem, 2014)
Converted amounts (≈) assume the structure as drawn.

What was measured:
[1] = tested on: Streptococcus pyogenes; assay: Antimicrobial activity against Streptococcus pyogenes MTCC-442 after 24 hrs by broth dilution method; type: functional; settings: MTCC-442, 24 h
In short: (§1)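 NCCLS broth dilution in Mueller Hinton broth with 2% DMSO as vehicle. Primary screen at 1000, 500 and 250 µg/mL; actives retested at 200 to 6.25 µg/mL. Inoculum 10⁶ CFU/mL, set by turbidity. Incubated 24 h at 37 °C; growth read visually and spectrophotometrically. MIC is the lowest concentration arresting growth. Chloramphenicol was the positive control; DMSO and water were negative controls.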

[2] = tested on: Mycobacterium tuberculosis; assay: Antitubercular activity against Mycobacterium tuberculosis H37Rv ATCC 27294 after 5 to 8 days by BACTEC 12B method; type: functional
[3] = tested on: Staphylococcus aureus; assay: Antimicrobial activity against Staphylococcus aureus MTCC-96 after 24 hrs by broth dilution method; type: functional; settings: MTCC-96, 24 h; in short: as §1
[4] = tested on: Escherichia coli; assay: Antimicrobial activity against Escherichia coli MTCC-443 after 24 hrs by broth dilution method; type: functional; settings: MTCC-443, 24 h; in short: as §1
[5] = tested on: Pseudomonas aeruginosa; assay: Antimicrobial activity against Pseudomonas aeruginosa MTCC-1688 after 24 hrs by broth dilution method; type: functional; settings: MTCC-1688, 24 h; in short: as §1
[6] = tested on: Vero; assay: Cytotoxicity against african green monkey Vero cells after 72 hrs by MTS-PMS method; type: cell-based; settings: Chlorocebus sabaeus
In short: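 Vero cells in DMEM with 10% FBS at 37 °C, 5% CO2, diluted to 10^6 cells/mL. Threefold serial dilutions gave final […] to 0.12 µg/mL with 1% DMSO. Incubated 72 h, washed with HBSS, then MTS-PMS (100:20) added for 3 h; absorbance read at 490 nm. Triplicate wells, assay repeated three times. Controls set as 100% viability; IC50 taken as 50% growth inhibition.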

[7] = tested on: Staphylococcus aureus; assay: Antimicrobial activity against methicillin-resistant Staphylococcus aureus ATCC 43300 after 24 hrs by broth dilution method; type: functional; settings: ATCC 43300, 24 h
In short: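 Broth dilution per NCCLS in Mueller Hinton broth; compounds in 2% DMSO, 1000 µg/mL stock; primary screen 1000, 500, 250 µg/mL, then secondary dilutions 200 to 6.25 µg/mL. Inoculum 10⁶ CFU/mL by turbidity; 24 h at 37 °C, growth read visually and spectrophotometrically. MIC = lowest concentration arresting growth. DMSO/water negative control; chloramphenicol positive control.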

[8] = tested on: Staphylococcus aureus; assay: Ratio of chloramphenicol MIC to compound MIC for methicillin-resistant Staphylococcus aureus ATCC 43300 after 24 hrs by broth dilution method; type: functional
[9] = tested on: Staphylococcus aureus; assay: Ratio of ciprofloxacin MIC to compound MIC for methicillin-resistant Staphylococcus aureus ATCC 43300 after 24 hrs by broth dilution method; type: functional

| Structure (SMILES) | MIC [1] [µg/mL] | MIC [2] [µg/mL] | MIC [3] [µg/mL] | MIC [4] [µg/mL] | MIC [5] [µg/mL] | IC50 [6] [µg/mL] | MIC [7] [µg/mL] | Ratio [8] | Ratio [9] |
| --- | --- | --- | --- | --- | --- | --- | --- | --- | --- |
| COc1cccc(/C=N/c2c(C#N)c(-c3ccc([N+](=O)[O-])cc3)c(C#N)c(=O)n2/N=C(\C)c2nc3ccccc3[nH]2)c1 | 250 (≈ 449 µM) | 18 (≈ 32.3 µM) | 100 (≈ 180 µM) | 250 (≈ 449 µM) | 500 (≈ 898 µM) | 24.2 (≈ 43.5 µM) |  |  |  |
| C/C(=N\n1c(/N=C/c2cccc(O)c2)c(C#N)c(-c2ccc([N+](=O)[O-])cc2)c(C#N)c1=O)c1nc2ccccc2[nH]1 | 500 (≈ 922 µM) | 30.2 (≈ 55.6 µM) | 100 (≈ 184 µM) | 500 (≈ 922 µM) | 250 (≈ 461 µM) | 17 (≈ 31.3 µM) |  |  |  |
| C/C(=N\n1c(/N=C/c2ccc(Cl)cc2)c(C#N)c(-c2ccc([N+](=O)[O-])cc2)c(C#N)c1=O)c1nc2ccccc2[nH]1 | 50 (≈ 89.1 µM) | 1.79 (≈ 3.19 µM) | 62.5 (≈ 111 µM) | 100 (≈ 178 µM) | 100 (≈ 178 µM) | > 39.4 |  |  |  |
| C/C(=N\n1c(/N=C/c2ccc(C)cc2)c(C#N)c(-c2ccc([N+](=O)[O-])cc2)c(C#N)c1=O)c1nc2ccccc2[nH]1 | 125 (≈ 231 µM) | 6.28 (≈ 11.6 µM) | 250 (≈ 462 µM) | 250 (≈ 462 µM) | 250 (≈ 462 µM) | > 39.4 |  |  |  |
| C/C(=N\n1c(/N=C/c2cccc(Cl)c2)c(C#N)c(-c2ccc([N+](=O)[O-])cc2)c(C#N)c1=O)c1nc2ccccc2[nH]1 | 50 (≈ 89.1 µM) | 0.85 (≈ 1.52 µM) | 25 (≈ 44.6 µM) | 50 (≈ 89.1 µM) | 62.5 (≈ 111 µM) | > 39.4 | > 50 |  |  |
| C/C(=N\n1c(/N=C/c2ccccc2O)c(C#N)c(-c2ccc([N+](=O)[O-])cc2)c(C#N)c1=O)c1nc2ccccc2[nH]1 | 250 (≈ 461 µM) | 31.6 (≈ 58.3 µM) | 500 (≈ 922 µM) | 500 (≈ 922 µM) | 500 (≈ 922 µM) | 19.8 (≈ 36.6 µM) |  |  |  |
| C/C(=N\n1c(/N=C/c2ccc(F)cc2)c(C#N)c(-c2ccc([N+](=O)[O-])cc2)c(C#N)c1=O)c1nc2ccccc2[nH]1 | 100 (≈ 184 µM) | 27.1 (≈ 49.8 µM) | 250 (≈ 459 µM) | 250 (≈ 459 µM) | 250 (≈ 459 µM) | 24.8 (≈ 45.5 µM) |  |  |  |
| C/C(=N\n1c(/N=C/c2ccccc2Cl)c(C#N)c(-c2ccc([N+](=O)[O-])cc2)c(C#N)c1=O)c1nc2ccccc2[nH]1 | 62.5 (≈ 111 µM) | 2.65 (≈ 4.72 µM) | 50 (≈ 89.1 µM) | 100 (≈ 178 µM) | 125 (≈ 223 µM) | > 39.4 |  |  |  |
| COc1ccc(/C=N/c2c(C#N)c(-c3ccc([N+](=O)[O-])cc3)c(C#N)c(=O)n2/N=C(\C)c2nc3ccccc3[nH]2)cc1 | 250 (≈ 449 µM) | 23.5 (≈ 42.2 µM) | 250 (≈ 449 µM) | 500 (≈ 898 µM) | 500 (≈ 898 µM) | 25.4 (≈ 45.6 µM) |  |  |  |
| C/C(=N\n1c(/N=C/c2ccccc2C)c(C#N)c(-c2ccc([N+](=O)[O-])cc2)c(C#N)c1=O)c1nc2ccccc2[nH]1 | 100 (≈ 185 µM) | 9.17 (≈ 17 µM) | 125 (≈ 231 µM) | 250 (≈ 462 µM) | 250 (≈ 462 µM) | 34.5 (≈ 63.9 µM) |  |  |  |
| C/C(=N\n1c(/N=C/c2ccccc2)c(C#N)c(-c2ccc([N+](=O)[O-])cc2)c(C#N)c1=O)c1nc2ccccc2[nH]1 | 500 (≈ 950 µM) | 35.2 (≈ 66.9 µM) | 500 (≈ 950 µM) | 500 (≈ 950 µM) | 500 (≈ 950 µM) | 17.6 (≈ 33.4 µM) |  |  |  |
| O=C(O)c1cn(C2CC2)c2cc(N3CCNCC3)c(F)cc2c1=O [CIPROFLOXACIN] | 50 (≈ 151 µM) |  | 50 (≈ 151 µM) | 25 (≈ 75.4 µM) |  |  |  |  |  |
| C/C(=N\n1c(/N=C/c2cccc(C)c2)c(C#N)c(-c2ccc([N+](=O)[O-])cc2)c(C#N)c1=O)c1nc2ccccc2[nH]1 | 100 (≈ 185 µM) | 2.07 (≈ 3.83 µM) | 100 (≈ 185 µM) | 100 (≈ 185 µM) | 100 (≈ 185 µM) | > 39.4 |  |  |  |
| O=C(N[C@H](CO)[C@H](O)c1ccc([N+](=O)[O-])cc1)C(Cl)Cl [CHLORAMPHENICOL] | 50 (≈ 155 µM) |  | 50 (≈ 155 µM) | 50 (≈ 155 µM) | 50 (≈ 155 µM) |  | 50 (≈ 155 µM) |  |  |
| C/C(=N\NC(=O)CC#N)c1nc2ccccc2[nH]1 | 1000 (≈ 4150 µM) | > 39.4 | 1000 (≈ 4150 µM) | > 1000 | > 1000 |  |  |  |  |
| C/C(=N\n1c(/N=C/c2cccc([N+](=O)[O-])c2)c(C#N)c(-c2ccc([N+](=O)[O-])cc2)c(C#N)c1=O)c1nc2ccccc2[nH]1 | 500 (≈ 875 µM) | 28.3 (≈ 49.6 µM) | 250 (≈ 437 µM) | 250 (≈ 437 µM) | 500 (≈ 875 µM) | 27.6 (≈ 48.3 µM) |  |  |  |
| C/C(=N\n1c(/N=C/c2ccc([N+](=O)[O-])cc2)c(C#N)c(-c2ccc([N+](=O)[O-])cc2)c(C#N)c1=O)c1nc2ccccc2[nH]1 | 500 (≈ 875 µM) | 32.2 (≈ 56.4 µM) | 500 (≈ 875 µM) | 1000 (≈ 1750 µM) | 1000 (≈ 1750 µM) | 16.1 (≈ 28.1 µM) |  |  |  |
| C/C(=N\n1c(/N=C/c2ccc(Br)cc2)c(C#N)c(-c2ccc([N+](=O)[O-])cc2)c(C#N)c1=O)c1nc2ccccc2[nH]1 | 50 (≈ 82.6 µM) | 13.8 (≈ 22.8 µM) | 25 (≈ 41.3 µM) | 50 (≈ 82.6 µM) | 50 (≈ 82.6 µM) | > 39.4 | 6.25 (≈ 10.3 µM) | 8 | 4 |
| C/C(=N\n1c(/N=C/c2ccc(O)cc2)c(C#N)c(-c2ccc([N+](=O)[O-])cc2)c(C#N)c1=O)c1nc2ccccc2[nH]1 | 250 (≈ 461 µM) | 30.9 (≈ 56.9 µM) | 500 (≈ 922 µM) | 250 (≈ 461 µM) | 500 (≈ 922 µM) | 13.7 (≈ 25.3 µM) |  |  |  |
| NNC(=O)c1ccncc1 [ISONIAZID] |  | 0.24 (≈ 1.75 µM) |  |  |  |  |  |  |  |
| C/C(=N\n1c(N)c(C#N)c(-c2ccc([N+](=O)[O-])cc2)c(C#N)c1=O)c1nc2ccccc2[nH]1 | 500 (≈ 1140 µM) | > 39.4 | 500 (≈ 1140 µM) | 500 (≈ 1140 µM) | 500 (≈ 1140 µM) |  |  |  |  |
| C/C(=N\n1c(/N=C/c2cccc(Br)c2)c(C#N)c(-c2ccc([N+](=O)[O-])cc2)c(C#N)c1=O)c1nc2ccccc2[nH]1 | 25 (≈ 41.3 µM) | 10.3 (≈ 17 µM) | 12.5 (≈ 20.6 µM) | 25 (≈ 41.3 µM) | 25 (≈ 41.3 µM) | > 39.4 | 12.5 (≈ 20.6 µM) | 4 | 2 |
| C/C(=N\n1c(/N=C/c2cccc(F)c2)c(C#N)c(-c2ccc([N+](=O)[O-])cc2)c(C#N)c1=O)c1nc2ccccc2[nH]1 | 125 (≈ 230 µM) | 25.4 (≈ 46.6 µM) | 100 (≈ 184 µM) | 100 (≈ 184 µM) | 250 (≈ 459 µM) | 23.6 (≈ 43.4 µM) |  |  |  |
